Active and inactive are the calls of the source. The calls are words filed in the database; no cut-off is given here. Bridge positions count the residues as written; N and C are the ends. Square brackets hold non-standard residues; d marks the D form. Peptide text beside a SMILES is read from it. Nle = CCCC[C@H](N)C(=O)O; Nva = CCC[C@H](N)C(=O)O; Abu = CC[C@H](N)C(=O)O
Tests used:
Assay type in all cases: cell-based
[1] = biological target: T1, Neuronal acetylcholine receptor; alpha3/beta4 (Rattus norvegicus, UniProt P04757+P12392); test: Displacement of [3H]epibatadine from rat alpha3beta4 nAChR expressed in HEK293 cells after 2 hrs by betaplate counting analysis
Summary of the method: (§1)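 Membranes from HEK293 cells stably expressing α3β4 or α4β2 nAChR, homogenised in 50 mM Tris pH 7.4 and washed by centrifugation. Incubated 2 h at room temperature with peptide and 0.31 nM [3H]epibatidine; filtered on PEI-soaked glass fibre, counted. Nonspecific binding with 0.1 μM unlabeled epibatidine. Ki by Cheng–Prusoff from IC50.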

[2] = biological target: Neuronal acetylcholine receptor; alpha4/beta2 (Rattus norvegicus, UniProt P09483+P12390); test: Antagonist activity at rat alpha4beta2 nAChR expressed in HEK293 cells assessed as inhibition of epibatadine-induced effect after 30 mins by fluorescent membrane potential assay
Summary of the method: (§2)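 Stably transfected HEK293 lines (KXα3β4R2, KXα3β2R2, KXα4β2R2; rat subunits) grown in DMEM/10% FBS with G-418, plated 24 h before assay. Cells washed with HBSS, peptide added, then membrane potential blue dye, 30 min at 37 °C. Fluorescence (ex 565/em 530 nm) read up to 60 s after epibatidine to 0.1 μM. IC50 from maximal responses across concentrations; n = 4.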

[3] = biological target: Neuronal acetylcholine receptor; alpha3/beta2 (Rattus norvegicus, UniProt P04757+P12390); test: Antagonist activity at rat alpha3beta2 nAChR expressed in HEK293 cells assessed as inhibition of epibatadine-induced effect after 30 mins by fluorescent membrane potential assay; summary of the method: as §2
[4] = biological target: T1, Neuronal acetylcholine receptor; alpha3/beta4; test: Antagonist activity at rat alpha3beta4 nAChR expressed in HEK293 cells assessed as inhibition of epibatadine-induced effect after 30 mins by fluorescent membrane potential assay; summary of the method: as §2
[5] = biological target: Neuronal acetylcholine receptor; alpha4/beta2 (Rattus norvegicus) (UniProt P09483+P12390); test: Displacement of [3H]epibatadine from rat alpha4beta2 nAChR expressed in HEK293 cells up to 10 uM after 2 hrs by betaplate counting analysis; summary of the method: as §1
[6] = biological target: Neuronal acetylcholine receptor; alpha3/beta4 (Rattus norvegicus) (UniProt P04757+P12392); test: Antagonist activity at rat alpha3beta4 nAChR expressed in HEK293 cells assessed as inhibition of epibatadine-induced effect at 10 uM after 30 mins by fluorescent membrane potential assay relative to mecamylamine
Summary of the method: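 Rat α3β4 nAChR stably expressed in HEK293 cells; crude, SPE-desalted individual peptides tested at 10 μM in HBSS with membrane potential blue dye, 30 min at 37 °C. Fluorescence change read after epibatidine (0.1 μM). Percent inhibition set against 10 μM mecamylamine taken as 100%.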

[7] = biological target: Neuronal acetylcholine receptor subunit alpha-7 (Homo sapiens) (UniProt P36544); test: Inhibition of alpha7 nAChR (unknown origin) expressed in Xenopus laevis oocytes assessed as inhibition of acetylcholine-evoked current at 10 uM by voltage clamp technique
[8] = biological target: T2, Neuronal acetylcholine receptor; alpha3/beta4 (Homo sapiens, UniProt P30926+P32297); test: Inhibition of human alpha3beta4 nAChR expressed in Xenopus laevis oocytes by two-electrode voltage clamp technique
[9] = biological target: T2, Neuronal acetylcholine receptor; alpha3/beta4; test: Inhibition of alpha3beta4 nAChR (unknown origin) expressed in Xenopus laevis oocytes assessed as inhibition of acetylcholine-evoked current at 10 uM by voltage clamp technique
Homo sapiens = organism: Homo sapiens; test: Selectivity for alpha3beta4 nAChR (unknown origin) expressed in Xenopus laevis oocytes over alpha3beta2 nAChR (unknown origin) expressed in Xenopus laevis oocytes
[10] = biological target: T2, Neuronal acetylcholine receptor; alpha3/beta4; test: Inhibition of alpha3beta4 nAChR (unknown origin) expressed in Xenopus laevis oocytes assessed as inhibition of acetylcholine-evoked current by voltage clamp technique
Summary of the method: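 Oocytes expressing α3 chimera/β4 nAChR, voltage-clamped at ~22 °C. Concentrations below 1 μM perfused, with 1 s ACh pulses every 1 min; 1 μM and above given as a 5 min static bath. Lowest concentration tested 10 nM. IC50 from a concentration–response curve with top and bottom fixed at 100 and 0; n = 3–5 oocytes per concentration.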

[11] = biological target: Neuronal acetylcholine receptor; alpha3/beta2 (Homo sapiens) (UniProt P17787+P32297); test: Inhibition of alpha3beta2 nAChR (unknown origin) expressed in Xenopus laevis oocytes assessed as inhibition of acetylcholine-evoked current up to 10 uM by voltage clamp technique

T1 sequence (P04757 whole entry): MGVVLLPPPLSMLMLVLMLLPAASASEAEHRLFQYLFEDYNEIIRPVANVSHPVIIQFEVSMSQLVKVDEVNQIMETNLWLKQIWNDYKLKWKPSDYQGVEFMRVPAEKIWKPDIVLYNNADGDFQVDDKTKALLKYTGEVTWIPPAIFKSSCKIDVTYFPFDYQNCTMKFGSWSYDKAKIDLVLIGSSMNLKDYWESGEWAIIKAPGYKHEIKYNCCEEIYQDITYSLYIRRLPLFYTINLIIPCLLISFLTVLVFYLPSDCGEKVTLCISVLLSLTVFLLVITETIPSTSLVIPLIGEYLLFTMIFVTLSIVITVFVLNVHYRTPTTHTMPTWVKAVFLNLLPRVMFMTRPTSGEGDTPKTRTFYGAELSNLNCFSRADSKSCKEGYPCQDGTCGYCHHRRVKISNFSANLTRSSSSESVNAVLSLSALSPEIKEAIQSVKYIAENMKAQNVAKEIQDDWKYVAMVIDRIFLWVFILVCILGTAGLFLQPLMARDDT
T1 sequence (P12392 whole entry): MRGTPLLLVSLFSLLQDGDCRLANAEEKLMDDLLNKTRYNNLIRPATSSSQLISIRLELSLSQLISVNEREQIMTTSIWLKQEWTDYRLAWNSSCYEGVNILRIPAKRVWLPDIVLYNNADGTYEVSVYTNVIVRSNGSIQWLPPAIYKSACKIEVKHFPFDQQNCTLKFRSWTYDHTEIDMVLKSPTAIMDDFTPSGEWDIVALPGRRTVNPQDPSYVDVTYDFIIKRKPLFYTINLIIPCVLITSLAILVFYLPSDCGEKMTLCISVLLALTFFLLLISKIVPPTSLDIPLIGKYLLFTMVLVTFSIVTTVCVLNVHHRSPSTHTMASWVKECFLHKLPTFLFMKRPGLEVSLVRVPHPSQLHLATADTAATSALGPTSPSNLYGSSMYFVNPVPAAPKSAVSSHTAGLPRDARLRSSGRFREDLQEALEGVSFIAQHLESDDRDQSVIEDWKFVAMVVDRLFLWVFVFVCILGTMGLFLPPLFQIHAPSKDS
Sequence of Neuronal acetylcholine receptor; alpha3/beta2 (P04757 whole entry): as the sequence (P04757 whole entry) above
Sequence of Neuronal acetylcholine receptor; alpha3/beta2 (P12390 whole entry): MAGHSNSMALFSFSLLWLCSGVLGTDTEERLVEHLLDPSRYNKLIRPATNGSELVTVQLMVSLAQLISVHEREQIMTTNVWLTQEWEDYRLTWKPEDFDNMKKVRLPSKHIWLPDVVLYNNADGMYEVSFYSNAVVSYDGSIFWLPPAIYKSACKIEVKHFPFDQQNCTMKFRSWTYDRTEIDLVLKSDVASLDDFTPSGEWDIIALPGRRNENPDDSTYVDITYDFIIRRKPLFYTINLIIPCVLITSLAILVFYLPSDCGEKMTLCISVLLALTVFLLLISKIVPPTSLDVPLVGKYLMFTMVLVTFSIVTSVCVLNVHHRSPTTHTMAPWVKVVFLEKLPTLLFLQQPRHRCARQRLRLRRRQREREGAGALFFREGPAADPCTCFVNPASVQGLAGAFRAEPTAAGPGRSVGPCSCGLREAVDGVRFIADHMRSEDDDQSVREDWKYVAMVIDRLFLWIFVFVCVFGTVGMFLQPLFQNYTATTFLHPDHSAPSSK
Sequence of Neuronal acetylcholine receptor subunit alpha-7 (Homo sapiens) (P36544 whole entry): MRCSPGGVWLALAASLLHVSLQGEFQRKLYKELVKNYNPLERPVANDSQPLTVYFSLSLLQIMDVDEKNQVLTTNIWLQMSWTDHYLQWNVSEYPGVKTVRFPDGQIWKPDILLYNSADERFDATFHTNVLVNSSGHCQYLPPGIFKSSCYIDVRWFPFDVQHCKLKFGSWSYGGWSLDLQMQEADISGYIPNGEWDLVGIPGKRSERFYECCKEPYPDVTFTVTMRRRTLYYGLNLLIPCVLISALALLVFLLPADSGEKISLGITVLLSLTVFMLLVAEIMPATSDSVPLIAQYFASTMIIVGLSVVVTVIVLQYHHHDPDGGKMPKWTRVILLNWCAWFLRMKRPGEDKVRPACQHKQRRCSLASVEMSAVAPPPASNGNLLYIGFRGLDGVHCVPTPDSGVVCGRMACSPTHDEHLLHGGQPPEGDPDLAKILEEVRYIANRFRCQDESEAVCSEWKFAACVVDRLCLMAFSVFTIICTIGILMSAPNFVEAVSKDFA
Sequence of Neuronal acetylcholine receptor; alpha4/beta2 (P09483 whole entry): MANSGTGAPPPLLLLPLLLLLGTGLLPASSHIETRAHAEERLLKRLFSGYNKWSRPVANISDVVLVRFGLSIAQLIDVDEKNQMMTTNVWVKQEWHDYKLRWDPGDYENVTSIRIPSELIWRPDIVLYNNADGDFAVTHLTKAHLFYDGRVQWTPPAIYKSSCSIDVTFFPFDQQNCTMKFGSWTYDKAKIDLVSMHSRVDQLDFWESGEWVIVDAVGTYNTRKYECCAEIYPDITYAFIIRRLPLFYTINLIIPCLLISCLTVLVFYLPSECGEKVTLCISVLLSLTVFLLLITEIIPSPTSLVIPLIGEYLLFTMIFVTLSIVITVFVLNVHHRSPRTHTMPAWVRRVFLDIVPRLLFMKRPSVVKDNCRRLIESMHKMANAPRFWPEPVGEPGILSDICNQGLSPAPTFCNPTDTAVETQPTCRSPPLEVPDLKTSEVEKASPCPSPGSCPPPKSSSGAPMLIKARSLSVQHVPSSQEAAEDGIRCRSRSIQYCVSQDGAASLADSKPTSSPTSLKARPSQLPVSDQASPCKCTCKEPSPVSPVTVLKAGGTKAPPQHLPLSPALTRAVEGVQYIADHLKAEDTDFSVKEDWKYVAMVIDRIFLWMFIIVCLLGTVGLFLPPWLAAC
Sequence of Neuronal acetylcholine receptor; alpha4/beta2 (P12390 whole entry): as the sequence (P12390 whole entry) above
T2 sequence (P30926 whole entry): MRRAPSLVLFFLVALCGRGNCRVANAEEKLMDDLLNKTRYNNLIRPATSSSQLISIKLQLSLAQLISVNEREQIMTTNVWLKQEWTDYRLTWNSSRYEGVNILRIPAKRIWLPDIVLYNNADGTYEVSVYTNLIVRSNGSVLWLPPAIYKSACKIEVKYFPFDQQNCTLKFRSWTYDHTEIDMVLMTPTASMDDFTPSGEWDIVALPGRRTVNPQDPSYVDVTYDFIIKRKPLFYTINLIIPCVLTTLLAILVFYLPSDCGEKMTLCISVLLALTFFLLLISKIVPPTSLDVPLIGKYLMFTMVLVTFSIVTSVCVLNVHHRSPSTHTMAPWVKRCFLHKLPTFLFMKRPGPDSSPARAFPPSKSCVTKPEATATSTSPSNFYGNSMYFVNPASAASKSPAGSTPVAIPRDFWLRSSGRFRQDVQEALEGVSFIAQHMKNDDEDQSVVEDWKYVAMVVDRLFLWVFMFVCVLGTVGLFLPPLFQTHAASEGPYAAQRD
T2 sequence (P32297 whole entry): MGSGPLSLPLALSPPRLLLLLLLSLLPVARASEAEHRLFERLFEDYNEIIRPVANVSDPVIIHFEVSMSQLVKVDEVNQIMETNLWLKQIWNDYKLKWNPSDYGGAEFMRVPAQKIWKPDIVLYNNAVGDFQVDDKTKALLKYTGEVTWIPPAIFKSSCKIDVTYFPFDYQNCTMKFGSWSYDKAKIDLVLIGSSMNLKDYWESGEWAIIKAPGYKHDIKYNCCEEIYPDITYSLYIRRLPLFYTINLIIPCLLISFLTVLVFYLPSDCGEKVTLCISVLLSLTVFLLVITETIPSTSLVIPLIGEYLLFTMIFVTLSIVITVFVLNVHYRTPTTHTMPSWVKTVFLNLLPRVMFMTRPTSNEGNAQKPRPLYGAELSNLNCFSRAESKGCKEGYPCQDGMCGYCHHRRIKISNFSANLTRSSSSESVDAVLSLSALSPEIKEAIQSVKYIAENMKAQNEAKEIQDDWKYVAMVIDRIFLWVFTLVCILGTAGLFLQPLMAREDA

Compound | Ki [1] | IC50 [2] | IC50 [3] | IC50 [4] | Activity [5] | inhibition [6] | inhibition [7] | IC50 [8] | inhibition [9] | Selectivity ratio (Homo sapiens) | inhibition [10] | inhibition [11]
CCCC[C@@H]1NC(=O)[C@H](CO)NC(=O)[C@@H]2CSSC[C@@H](C(=O)O)NC(=O)[C@H](Cc3ccc(O)cc3)NC(=O)[C@H](CCC)NC(=O)[C@H](CC)NC(=O)[C@H](Cc3ccccc3)NC(=O)[C@H](CSSC[C@H](NC(=O)CN)C(=O)N2)NC(=O)[C@@H]2CCCN2C(=O)[C@@H]2CCCN2C1=O (H-GCCS[Nle]PPCF[Abu][Nva]YC-OH; disulfide 2-8, 3-13) | 1110 nM | > 10000 nM | > 10000 nM | 345 nM | inactive | 96.4% | inactive |  |  |  |  | 
CCCC[C@@H]1NC(=O)[C@H](Cc2c[nH]c3ccccc23)NC(=O)[C@H](Cc2ccccc2)NC(=O)[C@@H]2CSSC[C@H](NC(=O)CN)C(=O)N[C@@H](CSSC[C@@H](C(=O)O)NC(=O)[C@H](Cc3ccc(O)cc3)NC1=O)C(=O)N[C@@H](CO)C(=O)N[C@@H](Cc1cnc[nH]1)C(=O)N1CCC[C@H]1C(=O)N[C@@H](CC)C(=O)N2 (H-GCCSHP[Abu]CFW[Nle]YC-OH; disulfide 2-8, 3-13) |  | > 10000 nM | > 10000 nM | 1730 nM |  | 101% |  |  |  |  |  | 
CCC[C@@H]1NC(=O)[C@H](CC)NC(=O)[C@H]([C@H](C)CC)NC(=O)[C@@H]2CSSC[C@H](NC(=O)CN)C(=O)N[C@@H](CSSC[C@@H](C(=O)O)NC(=O)[C@H](Cc3ccc(O)cc3)NC1=O)C(=O)N[C@@H](CO)C(=O)N[C@@H](Cc1cnc[nH]1)C(=O)N1CCC[C@H]1C(=O)N[C@@H](CC)C(=O)N2 |  | > 10000 nM | > 10000 nM | 1930 nM |  | 84.5% |  |  |  |  |  | 
CCC[C@@H]1NC(=O)[C@H](CC)NC(=O)[C@H](Cc2ccccc2)NC(=O)[C@@H]2CSSC[C@H](NC(=O)CN)C(=O)N[C@@H](CSSC[C@@H](C(=O)O)NC(=O)[C@H](Cc3ccc(O)cc3)NC1=O)C(=O)N[C@@H](CO)C(=O)N[C@@H](Cc1cnc[nH]1)C(=O)N1CCC[C@H]1C(=O)N1CCC[C@H]1C(=O)N2 (H-GCCSHPPCF[Abu][Nva]YC-OH; disulfide 2-8, 3-13) | 794 nM | > 10000 nM | > 10000 nM | 298 nM | inactive | 92.6% | 49.8% |  |  |  |  | 
CCCC[C@@H]1NC(=O)[C@H](CC)NC(=O)[C@H](Cc2ccccc2)NC(=O)[C@@H]2CSSC[C@H](NC(=O)CN)C(=O)N[C@@H](CSSC[C@@H](C(=O)O)NC(=O)[C@H](Cc3ccc(O)cc3)NC1=O)C(=O)N[C@@H](CO)C(=O)N[C@@H](CCCC)C(=O)N1CCC[C@H]1C(=O)N1CCC[C@H]1C(=O)N2 (H-GCCS[Nle]PPCF[Abu][Nle]YC-OH; disulfide 2-8, 3-13) |  | > 10000 nM | > 10000 nM | 397 nM |  | 107% |  |  |  |  |  | 
CCCC[C@@H]1NC(=O)[C@H](CC)NC(=O)[C@H](Cc2ccccc2)NC(=O)[C@@H]2CSSC[C@H](NC(=O)CN)C(=O)N[C@@H](CSSC[C@@H](C(=O)O)NC(=O)[C@H](Cc3ccc(O)cc3)NC1=O)C(=O)N[C@@H](CO)C(=O)N[C@@H](Cc1cnc[nH]1)C(=O)N1CCC[C@H]1C(=O)N[C@@H](CC)C(=O)N2 (H-GCCSHP[Abu]CF[Abu][Nle]YC-OH; disulfide 2-8, 3-13) |  | > 10000 nM | > 10000 nM | 307 nM |  | 110% |  |  |  |  |  | 
CCCC[C@@H]1NC(=O)[C@H](CC)NC(=O)[C@H]([C@H](C)CC)NC(=O)[C@@H]2CSSC[C@H](NC(=O)CN)C(=O)N[C@@H](CSSC[C@@H](C(=O)O)NC(=O)[C@H](Cc3ccc(O)cc3)NC1=O)C(=O)N[C@@H](CO)C(=O)N[C@@H](Cc1cnc[nH]1)C(=O)N1CCC[C@H]1C(=O)N[C@@H](CC)C(=O)N2 |  | > 10000 nM | > 10000 nM | 463 nM |  | 110% |  |  |  |  |  | 
CC[C@H](C)[C@@H]1NC(=O)[C@H](Cc2cnc[nH]2)NC(=O)[C@H](CCC(N)=O)NC(=O)[C@H](CC(N)=O)NC(=O)[C@H](CC(N)=O)NC(=O)CNC(=O)[C@H](C)NC(=O)[C@@H]2CSSC[C@H](NC(=O)CN)C(=O)N[C@@H](CSSC[C@@H](C(=O)O)NC1=O)C(=O)N[C@@H](CO)C(=O)N[C@@H](Cc1cnc[nH]1)C(=O)N1CCC[C@H]1C(=O)N[C@@H](C)C(=O)N2 |  |  |  |  |  |  |  | 755 nM |  |  |  | 
CCC[C@@H]1NC(=O)[C@H](CC)NC(=O)[C@H](Cc2ccccc2)NC(=O)[C@@H]2CSSC[C@H](NC(=O)CN)C(=O)N[C@@H](CSSC[C@@H](C(=O)O)NC(=O)[C@H](Cc3ccc(O)cc3)NC1=O)C(=O)N[C@@H](CO)C(=O)N[C@@H](Cc1cnc[nH]1)C(=O)N1CCC[C@H]1C(=O)N[C@@H](CC)C(=O)N2 (H-GCCSHP[Abu]CF[Abu][Nva]YC-OH; disulfide 2-8, 3-13) | 270 nM | > 10000 nM | > 10000 nM | 183 nM | inactive | 109% | inactive |  | 75% | > 1000 | Dose-dependent effect | inactive
CCCC[C@@H]1NC(=O)[C@H](CC)NC(=O)[C@H](Cc2ccccc2)NC(=O)[C@@H]2CSSC[C@H](NC(=O)CN)C(=O)N[C@@H](CSSC[C@@H](C(=O)O)NC(=O)[C@H](Cc3ccc(O)cc3)NC1=O)C(=O)N[C@@H](CO)C(=O)N[C@@H](CCCC)C(=O)N1CCC[C@H]1C(=O)N[C@@H](CC)C(=O)N2 (H-GCCS[Nle]P[Abu]CF[Abu][Nle]YC-OH; disulfide 2-8, 3-13) |  | > 10000 nM | > 10000 nM | 310 nM |  | 106% |  |  |  |  |  | 
CCCC[C@@H]1NC(=O)[C@H](CO)NC(=O)[C@@H]2CSSC[C@@H](C(=O)O)NC(=O)[C@H](Cc3ccc(O)cc3)NC(=O)[C@H](CCC)NC(=O)[C@H](CC)NC(=O)[C@H](Cc3ccccc3)NC(=O)[C@H](CSSC[C@H](NC(=O)CN)C(=O)N2)NC(=O)[C@H](CC)NC(=O)[C@@H]2CCCN2C1=O (H-GCCS[Nle]P[Abu]CF[Abu][Nva]YC-OH; disulfide 2-8, 3-13) | 980 nM | > 10000 nM | > 10000 nM | 320 nM | inactive | 104% | inactive |  |  |  |  | 
CCCC[C@@H]1NC(=O)[C@H](CC)NC(=O)[C@H](Cc2ccccc2)NC(=O)[C@@H]2CSSC[C@H](NC(=O)CN)C(=O)N[C@@H](CSSC[C@@H](C(=O)O)NC(=O)[C@H](Cc3ccc(O)cc3)NC1=O)C(=O)N[C@@H](CO)C(=O)N[C@@H](Cc1cnc[nH]1)C(=O)N1CCC[C@H]1C(=O)N1CCC[C@H]1C(=O)N2 (H-GCCSHPPCF[Abu][Nle]YC-OH; disulfide 2-8, 3-13) |  | > 10000 nM | > 10000 nM | 469 nM |  | 106% |  |  |  |  |  | 
